# Laboratory results published in ChEMBL document CHEMBL3297708, “Lead optimization of a novel series of imidazo[1,2-a]pyridine amides leading to a clinical candidate (Q203) as a multi- and extensively-drug-resistant anti-tuberculosis agent” (J Med Chem, 2014).
# Assays:
# [1] = tested on: Mycobacterium tuberculosis; experiment: Antimycobacterial activity against Mycobacterium tuberculosis H37Rv in liquid broth culture medium; format: functional
# In short: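 M. tuberculosis H37Rv replicating in liquid broth culture medium; MIC80 determined, i.e. concentration inhibiting 80% of growth.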
# [2] = tested on: Mycobacterium tuberculosis; experiment: Antimycobacterial activity against Mycobacterium tuberculosis H37Rv in macrophages; format: functional
# In short: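 M. tuberculosis H37Rv replicating inside macrophages; intracellular MIC80 determined, i.e. concentration inhibiting 80% of growth.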
# [3] = Half life in human liver microsomes; format: ADME
# In short: (§1)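 Metabolic stability measured by incubation in human or mouse liver microsomal preparations; half-life reported.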
# [4] = Half life in mouse liver microsomes; format: ADME; in short: as §1
# Cytochrome P450 3A4 = Cytochrome P450 3A4 (Homo sapiens, UniProt P08684); experiment: Inhibition of recombinant CYP3A4 (unknown origin) by LC/MS/MS analysis; format: ADME
# Chain of Cytochrome P450 3A4 (P08684 whole entry): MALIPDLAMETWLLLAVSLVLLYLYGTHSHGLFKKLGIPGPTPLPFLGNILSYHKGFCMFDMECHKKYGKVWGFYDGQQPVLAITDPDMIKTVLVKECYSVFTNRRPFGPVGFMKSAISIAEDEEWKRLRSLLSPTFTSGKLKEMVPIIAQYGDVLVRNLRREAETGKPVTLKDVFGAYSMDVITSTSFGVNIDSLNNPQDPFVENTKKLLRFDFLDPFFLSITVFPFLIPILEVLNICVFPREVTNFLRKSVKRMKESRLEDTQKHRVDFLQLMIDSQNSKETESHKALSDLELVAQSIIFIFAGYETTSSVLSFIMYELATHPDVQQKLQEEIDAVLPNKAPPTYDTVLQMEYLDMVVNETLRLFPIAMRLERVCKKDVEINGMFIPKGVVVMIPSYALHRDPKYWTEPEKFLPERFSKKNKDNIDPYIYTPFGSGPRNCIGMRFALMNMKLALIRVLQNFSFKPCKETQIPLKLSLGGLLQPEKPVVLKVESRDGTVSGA
# In short: (§2)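 Recombinant CYP enzymes (5 pmol/mL) with substrate, in 100 mM potassium phosphate pH 7.4, 3.3 mM MgCl2, with or without 1 mM NADPH; incubated 10 min (CYP1A2, CYP2C9), 20 min (CYP2C19, CYP2D6), or 3 min (CYP3A4); stopped with cold stop solution containing tolbutamide internal standard; metabolite measured by LC-MS/MS.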
# Cytochrome P450 2D6 = Cytochrome P450 2D6 (Homo sapiens, UniProt P10635); experiment: Inhibition of recombinant CYP2D6 (unknown origin) by LC/MS/MS analysis; format: ADME; in short: as §2
# Chain of Cytochrome P450 2D6 (P10635 whole entry): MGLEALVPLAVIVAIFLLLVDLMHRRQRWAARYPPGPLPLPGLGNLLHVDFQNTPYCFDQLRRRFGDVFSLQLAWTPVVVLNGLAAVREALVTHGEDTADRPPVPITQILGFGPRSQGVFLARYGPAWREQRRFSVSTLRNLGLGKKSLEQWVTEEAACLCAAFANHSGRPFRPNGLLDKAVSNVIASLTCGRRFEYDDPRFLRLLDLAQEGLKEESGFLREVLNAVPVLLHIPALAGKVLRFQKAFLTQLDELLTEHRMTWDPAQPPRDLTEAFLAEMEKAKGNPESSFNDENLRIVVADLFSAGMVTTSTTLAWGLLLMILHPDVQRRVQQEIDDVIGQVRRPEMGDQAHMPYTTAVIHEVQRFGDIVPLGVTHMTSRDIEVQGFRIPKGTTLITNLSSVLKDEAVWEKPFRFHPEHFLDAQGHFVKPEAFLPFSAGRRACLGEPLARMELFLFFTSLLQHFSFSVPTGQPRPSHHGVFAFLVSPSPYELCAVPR
# Cytochrome P450 1A2 = biological target: T1, Cytochrome P450 1A2 (Homo sapiens, UniProt P05177); experiment: Inhibition of recombinant CYP1A2 (unknown origin) by LC/MS/MS analysis; format: ADME; in short: as §2
# T1 sequence (P05177 whole entry): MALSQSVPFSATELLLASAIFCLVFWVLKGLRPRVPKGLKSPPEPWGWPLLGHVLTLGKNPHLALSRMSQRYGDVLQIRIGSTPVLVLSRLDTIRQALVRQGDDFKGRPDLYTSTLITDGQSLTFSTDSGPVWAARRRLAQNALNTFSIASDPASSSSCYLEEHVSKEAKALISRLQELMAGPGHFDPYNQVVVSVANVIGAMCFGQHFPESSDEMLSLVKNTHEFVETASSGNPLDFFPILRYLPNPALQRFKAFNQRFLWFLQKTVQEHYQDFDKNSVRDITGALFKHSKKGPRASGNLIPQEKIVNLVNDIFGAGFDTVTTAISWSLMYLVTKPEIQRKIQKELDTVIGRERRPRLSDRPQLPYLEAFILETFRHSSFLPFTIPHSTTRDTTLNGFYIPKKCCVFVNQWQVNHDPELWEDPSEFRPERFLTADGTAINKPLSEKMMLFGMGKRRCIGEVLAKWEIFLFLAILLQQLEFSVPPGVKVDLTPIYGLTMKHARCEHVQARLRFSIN
# Cytochrome P450 2C9 = Cytochrome P450 2C9 (Homo sapiens, UniProt P11712); experiment: Inhibition of recombinant CYP2C9 (unknown origin) by LC/MS/MS analysis; format: ADME; in short: as §2
# Chain of Cytochrome P450 2C9 (P11712 whole entry): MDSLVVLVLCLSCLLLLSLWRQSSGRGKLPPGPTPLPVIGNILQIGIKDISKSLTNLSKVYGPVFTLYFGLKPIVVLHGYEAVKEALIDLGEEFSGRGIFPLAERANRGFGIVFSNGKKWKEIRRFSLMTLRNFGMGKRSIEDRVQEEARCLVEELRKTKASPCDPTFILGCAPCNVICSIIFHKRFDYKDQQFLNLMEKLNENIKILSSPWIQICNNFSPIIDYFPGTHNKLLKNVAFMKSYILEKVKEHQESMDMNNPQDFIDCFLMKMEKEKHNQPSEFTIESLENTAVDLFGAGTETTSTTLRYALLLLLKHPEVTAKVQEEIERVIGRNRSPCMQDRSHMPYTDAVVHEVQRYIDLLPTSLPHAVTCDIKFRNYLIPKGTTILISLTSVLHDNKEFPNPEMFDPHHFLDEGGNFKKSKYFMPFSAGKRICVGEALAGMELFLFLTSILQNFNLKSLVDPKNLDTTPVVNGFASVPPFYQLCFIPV
# Cytochrome P450 2C19 = Cytochrome P450 2C19 (Homo sapiens, UniProt P33261); experiment: Inhibition of recombinant CYP2C19 (unknown origin) by LC/MS/MS analysis; format: ADME; in short: as §2
# Chain of Cytochrome P450 2C19 (P33261 whole entry): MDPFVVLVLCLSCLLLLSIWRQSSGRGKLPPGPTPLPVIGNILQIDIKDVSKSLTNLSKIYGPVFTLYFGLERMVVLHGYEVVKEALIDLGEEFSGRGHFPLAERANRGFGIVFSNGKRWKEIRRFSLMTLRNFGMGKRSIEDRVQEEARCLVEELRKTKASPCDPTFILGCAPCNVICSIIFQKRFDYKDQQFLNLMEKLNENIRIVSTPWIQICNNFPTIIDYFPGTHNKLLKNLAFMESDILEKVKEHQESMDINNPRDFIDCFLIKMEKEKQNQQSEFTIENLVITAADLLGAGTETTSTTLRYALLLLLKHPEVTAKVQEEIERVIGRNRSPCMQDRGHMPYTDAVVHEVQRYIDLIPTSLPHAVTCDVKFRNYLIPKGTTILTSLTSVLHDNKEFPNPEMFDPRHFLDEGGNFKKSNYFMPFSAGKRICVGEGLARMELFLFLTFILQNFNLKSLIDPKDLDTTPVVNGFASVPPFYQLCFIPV
# [5] = Solubility of the compound in phosphate buffer at pH 7.4; format: physicochemical
# [6] = Solubility of the compound in aqueous solution at pH 2.1; format: physicochemical
SMILES,MIC80 [1] [µM],MIC80 [2] [µM],half-life [3] [min],half-life [4] [min],IC50 (Cytochrome P450 3A4) [µM],IC50 (Cytochrome P450 2D6) [µM],IC50 (Cytochrome P450 1A2) [µM],IC50 (Cytochrome P450 2C9) [µM],IC50 (Cytochrome P450 2C19) [µM],solubility [5] [µg/mL],solubility [6] [µg/mL]
CCc1nc2cc(Cl)ccn2c1C(=O)NCc1ccc(-c2ccncc2)cc1,2.22,0.74,28.9,–,–,–,–,–,–,–,–
CCc1nc2ccc(Cl)cn2c1NC(=O)Cc1ccc(-c2ccccc2)cc1,1.67,0.69,–,–,–,–,–,–,–,–,–
CCCc1nc2ccccn2c1C(=O)NCc1ccc(-c2ccccc2)cc1,1.18,0.05,22.4,8.7,–,–,–,–,–,–,–
CCc1nc2ccc(Cl)cn2c1C(=O)NCc1ccc(-c2ccccc2)cc1,0.045,0.00139,22.8,19.3,–,–,–,–,–,–,–
CCc1nc2cc(Cl)ccn2c1C(=O)NCc1ccc(N2CCC(Cl)CC2)cc1,0.019,0.002,11,5.2,–,–,–,–,–,–,–
CO[C@H]1/C=C/O[C@@]2(C)Oc3c(C)c(O)c4c(O)c(c(/C=N/N5CCN(C)CC5)c(O)c4c3C2=O)NC(=O)/C(C)=C\C=C\[C@H](C)[C@H](O)[C@@H](C)[C@@H](O)[C@@H](C)[C@H](OC(C)=O)[C@@H]1C [RIFAMPIN],0.0266,0.18,–,–,–,–,–,–,–,–,–
CCc1nc2cc(Cl)ccn2c1C(=O)NCc1ccc(N2CCCCC2)cc1,0.016,0.0082,13.2,2.3,–,–,–,–,–,–,–
CCc1nc2ccc(Cl)cn2c1C(=O)NCc1ccc(N2CCC(c3ccc(Cl)cc3)CC2)cc1,0.0041,0.0013,57.9,116,> 40,> 40,> 40,0.26,6.77,2.59,39.7
CCc1nc2ccc(Cl)cn2c1C(=O)NCc1ccc(-c2ccccc2Cl)cc1,0.043,0.0093,38.9,13.1,–,–,–,–,–,–,–
CCc1nc2cc(Cl)ccn2c1C(=O)NCc1ccc(N2CCC(C(F)(F)F)CC2)cc1,0.0008,0.00047,6.5,5.1,–,–,–,–,–,–,–
CCc1nc2ccc(Cl)cn2c1CC(=O)NCc1ccc(-c2ccccc2)cc1,> 10,> 10,–,–,–,–,–,–,–,–,–
CCc1nc2cc(Cl)ccn2c1C(=O)NCc1ccc(-c2ccc(C)cc2)cc1,< 0.0005,0.00135,25.4,23.1,–,–,–,–,–,–,–
CCc1nc2ccc(Cl)cn2c1C(=O)NCc1ccc(-c2ccc(C)cc2)cc1,0.0007,0.00043,30.5,40.6,–,–,–,–,–,1.56,1.42
CCc1nc2ccccn2c1C(=O)NCc1ccc(-c2ccccc2)cc1,0.063,0.097,27.1,–,–,–,–,–,–,–,–
CCc1nc2cc(Cl)ccn2c1C(=O)NCc1ccc(N2CCC(c3ccc(Cl)cc3)CC2)cc1,0.001,0.00046,67.3,112,> 40,> 40,> 40,0.19,0.38,–,–
CCc1nc2ccc(Cl)cn2c1C(=O)Nc1ccc(-c2ccccc2)cc1,> 10,> 10,–,–,–,–,–,–,–,–,–
CCc1nc2cc(Cl)ccn2c1C(=O)NCc1ccc(N2CCC(c3ccc(F)cc3)CC2)cc1,0.54,0.00066,6.8,18.4,2.07,> 40,> 40,0.5,0.6,–,–
Cc1nc2ccccn2c1C(=O)NCc1ccc(-c2ccccc2)cc1,0.25,0.02,–,–,–,–,–,–,–,–,–
CCc1nc2ccc(Cl)cn2c1C(=O)NCc1ccc(-c2ccc(C#N)cc2)cc1,< 0.0005,0.00068,> 120,> 60,–,–,–,–,–,0.61,1.06

SMILES,MIC80 [1] [µM],MIC80 [2] [µM],half-life [3] [min],half-life [4] [min],IC50 (Cytochrome P450 3A4) [µM],IC50 (Cytochrome P450 2D6) [µM],IC50 (Cytochrome P450 1A2) [µM],IC50 (Cytochrome P450 2C9) [µM],IC50 (Cytochrome P450 2C19) [µM],solubility [5] [µg/mL],solubility [6] [µg/mL]
CCc1nc2ccc(Cl)cn2c1C(=O)NCc1ccc(N2CCN(c3ccc(F)cc3)CC2)cc1,< 0.0005,0.0003,> 120,33.3,0.49,> 40,> 40,1.33,1.32,1.31,38.5
CCc1nc2cc(Cl)ccn2c1C(=O)NCc1ccc(-c2ccc(C(C)(C)C)cc2)cc1,0.012,0.00046,18.5,50.7,–,–,–,–,–,–,–
CCc1nc2cc(Cl)ccn2c1C(=O)NCc1ccc(N2CCN(C)CC2)cc1,4.39,0.36,117,12.1,–,–,–,–,–,–,–
CCc1nc2cc(Cl)ccn2c1C(=O)NCc1ccc(N2CCCCCC2)cc1,0.035,0.01,2.9,1.9,–,–,–,–,–,–,–
CCc1nc2ccc(Cl)cn2c1C(=O)N(C)Cc1ccc(-c2ccccc2)cc1,8.69,0.97,–,–,–,–,–,–,–,–,–
CCc1nc2cc(Cl)ccn2c1C(=O)NCc1ccc(N2CC3CCCCC3C2)cc1 (stereo unspecified),0.025,0.0094,14.9,6.3,–,–,–,–,–,–,–
CC(C)c1nc2ccccn2c1C(=O)NCc1ccc(-c2ccccc2)cc1,3.13,3.13,31.6,–,–,–,–,–,–,–,–
CCc1nc2ccc(Cl)cn2c1C(=O)NCc1ccc(N2CCN(c3ccc(OC(F)(F)F)cc3)CC2)cc1,< 0.0005,0.00023,> 120,> 60,11.5,> 40,> 40,0.57,> 40,1.1,12.1
CCc1nc2cc(Cl)ccn2c1C(=O)NCc1ccc(N2CCN(C(C)C)CC2)cc1,3,0.14,> 120,8.9,–,–,–,–,–,–,–
CCc1nc2cc(Cl)ccn2c1C(=O)NCc1ccc(-n2cc3c(c2)CCCC3)cc1,0.034,0.00374,27.3,62.3,–,–,–,–,–,–,–
CCc1nc2cc(Cl)ccn2c1C(=O)NCc1ccc(-c2ccc(C(=O)O)cc2)cc1,0.25,0.217,> 120,> 120,–,–,–,–,–,–,–
Cc1nc2ccc(Cl)cn2c1C(=O)NCc1ccc(-c2ccccc2)cc1,0.175,0.042,> 120,> 60,–,–,–,–,–,–,–
CCc1nc2cc(Cl)ccn2c1C(=O)NCc1ccc(-c2ccc[nH]2)cc1,2,0.14,> 120,10.8,–,–,–,–,–,–,–
CCc1nc2cc(Cl)ccn2c1C(=O)NCc1ccc(N2CCN(c3ccc(OC(F)(F)F)cc3)CC2)cc1,0.0018,0.00011,> 120,> 60,> 40,> 40,> 40,0.17,> 40,–,–
CCc1nc2ccc(Cl)cn2c1CC(=O)Nc1ccc(-c2ccccc2)cc1,> 10,> 10,–,–,–,–,–,–,–,–,–
CCc1nc2ccc(Cl)cn2c1CNCc1ccc(-c2ccccc2)cc1,0.81,0.2,–,–,–,–,–,–,–,–,–
CCc1nc2ccc(Cl)cn2c1C(=O)NCc1ccc(-c2ccc(Cl)cc2)cc1,0.0009,0.00045,83,> 60,–,–,–,–,–,1.97,1.42
CCc1nc2cc(Cl)ccn2c1C(=O)NCc1ccc(-c2ccc(Cl)cc2)cc1,0.0013,0.00101,> 120,> 60,–,–,–,–,–,–,–
